Results: ChEMBL document CHEMBL5356951, “Semisynthetic polymyxins with potent antibacterial activity and reduced kidney cell toxicity” (RSC Med Chem, 2023)
Values after ≈ are worked out from the molar mass of the structure shown.

Assays:
Format in all cases: functional
Escherichia coli [1] = experiment: Antibacterial activity against Escherichia coli ATCC 25922 assessed as bacterial growth inhibition by broth microdilution assay
In short: (§1)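 Broth microdilution. Bacteria from glycerol stocks were grown overnight on blood agar at 37 °C, then colonies were suspended in TSB and grown to OD600 0.5. Compounds were dissolved in DMSO at 6.4 mg mL−1 (stock) and serially diluted in CAMHB (Mg2+ 12.5, Ca2+ 20 μg mL−1) in polypropylene plates. Inoculum was 10^6 CFU mL−1 final, incubated at 37 °C. MIC = lowest concentration without visible growth; values consistent across at least triplicate experiments.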

Escherichia coli [2] = experiment: Antibacterial activity against Escherichia coli 1313 assessed as bacterial growth inhibition by broth microdilution assay; in short: as §1
Escherichia coli [3] = experiment: Antibacterial activity against multidrug-resistant Escherichia coli NCTC 13846 assessed as bacterial growth inhibition by broth microdilution assay
In short: (§2)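 Broth microdilution MIC. Strains grown overnight on blood agar at 37 °C, colonies suspended in TSB and grown to OD600 0.5. Compounds dissolved in DMSO (6.4 mg mL−1 stock), diluted serially in CAMHB (12.5 μg mL−1 Mg2+, 20 μg mL−1 Ca2+) on polypropylene plates. Final inoculum 10^6 CFU mL−1, 37 °C under gas-permeable membrane. MIC is the lowest concentration with no visible growth, consistent across at least triplicate experiments.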

Klebsiella pneumoniae [4] = experiment: Antibacterial activity against Klebsiella pneumoniae ATCC 13883 assessed as bacterial growth inhibition by broth microdilution assay; in short: as §1
Klebsiella pneumoniae [5] = experiment: Antibacterial activity against Klebsiella pneumoniae JS-123 assessed as bacterial growth inhibition by broth microdilution assay; in short: as §1
Klebsiella pneumoniae [6] = experiment: Antibacterial activity against Klebsiella pneumoniae NCTC 13443 assessed as bacterial growth inhibition by broth microdilution assay; in short: as §1
Acinetobacter baumannii [7] = experiment: Antibacterial activity against Acinetobacter baumannii ATCC 19606 assessed as bacterial growth inhibition by broth microdilution assay; in short: as §2
Acinetobacter baumannii [8] = experiment: Antibacterial activity against Acinetobacter baumannii ATCC 17978 assessed as bacterial growth inhibition by broth microdilution assay; in short: as §2
Acinetobacter baumannii [9] = experiment: Antibacterial activity against multidrug-resistant Acinetobacter baumannii assessed as bacterial growth inhibition by broth microdilution assay; in short: as §2
Acinetobacter baumannii [10] = experiment: Antibacterial activity against Acinetobacter baumannii 2018-006 assessed as bacterial growth inhibition by broth microdilution assay; in short: as §2
Pseudomonas aeruginosa [11] = experiment: Antibacterial activity against Pseudomonas aeruginosa ATCC 27853 assessed as bacterial growth inhibition by broth microdilution assay; in short: as §1
Pseudomonas aeruginosa [12] = experiment: Antibacterial activity against Pseudomonas aeruginosa NRZ 08418 assessed as bacterial growth inhibition by broth microdilution assay; in short: as §1
Pseudomonas aeruginosa [13] = experiment: Antibacterial activity against Pseudomonas aeruginosa NRZ 03961 assessed as bacterial growth inhibition by broth microdilution assay; in short: as §1

CC(C)C[C@@H]1NC(=O)[C@@H](Cc2ccccc2)NC(=O)[C@H](CCN)NC(=O)[C@@H](NC(=O)[C@@H](CCN)NC(=O)[C@@H](NC(=O)[C@H](N)CSSCCC2CCCCC2)[C@@H](C)O)CCNC(=O)[C@H]([C@@H](C)O)NC(=O)[C@H](CCN)NC(=O)[C@H](CCN)NC1=O
MIC (Escherichia coli [1]): 2 µg/mL (≈ 1.65 µM)
MIC (Escherichia coli [2]): 0.5 µg/mL (≈ 0.414 µM)
MIC (Escherichia coli [3]): 4 µg/mL (≈ 3.31 µM)
MIC (Klebsiella pneumoniae [4]): 1 µg/mL (≈ 0.827 µM)
MIC (Klebsiella pneumoniae [5]): 1 µg/mL (≈ 0.827 µM)
MIC (Klebsiella pneumoniae [6]): 1 µg/mL (≈ 0.827 µM)
MIC (Acinetobacter baumannii [7]): 0.5 µg/mL (≈ 0.414 µM)
MIC (Acinetobacter baumannii [8]): 1 µg/mL (≈ 0.827 µM)
MIC (Acinetobacter baumannii [9]): 1 µg/mL (≈ 0.827 µM)
MIC (Acinetobacter baumannii [10]): 0.5 µg/mL (≈ 0.414 µM)
MIC (Pseudomonas aeruginosa [11]): 2 µg/mL (≈ 1.65 µM)
MIC (Pseudomonas aeruginosa [12]): 2 µg/mL (≈ 1.65 µM)
MIC (Pseudomonas aeruginosa [13]): 2 µg/mL (≈ 1.65 µM)

CC(C)C[C@@H]1NC(=O)[C@@H](Cc2ccccc2)NC(=O)[C@H](CCN)NC(=O)[C@@H](NC(=O)[C@H](CN)NC(=O)[C@@H](NC(=O)[C@H](N)CSSCCC2CCCCC2)[C@@H](C)O)CCNC(=O)[C@H]([C@@H](C)O)NC(=O)[C@H](CCN)NC(=O)[C@H](CCN)NC1=O
MIC (Escherichia coli [1]): 1 µg/mL (≈ 0.837 µM)
MIC (Escherichia coli [2]): 0.5 µg/mL (≈ 0.419 µM)
MIC (Escherichia coli [3]): 2 µg/mL (≈ 1.67 µM)
MIC (Klebsiella pneumoniae [4]): 1 µg/mL (≈ 0.837 µM)
MIC (Klebsiella pneumoniae [5]): 0.5 µg/mL (≈ 0.419 µM)
MIC (Klebsiella pneumoniae [6]): 1 µg/mL (≈ 0.837 µM)
MIC (Acinetobacter baumannii [7]): 0.5 µg/mL (≈ 0.419 µM)
MIC (Acinetobacter baumannii [8]): 1 µg/mL (≈ 0.837 µM)
MIC (Acinetobacter baumannii [9]): 1 µg/mL (≈ 0.837 µM)
MIC (Acinetobacter baumannii [10]): 0.5 µg/mL (≈ 0.419 µM)
MIC (Pseudomonas aeruginosa [11]): 2 µg/mL (≈ 1.67 µM)
MIC (Pseudomonas aeruginosa [12]): 2 µg/mL (≈ 1.67 µM)
MIC (Pseudomonas aeruginosa [13]): 2 µg/mL (≈ 1.67 µM)

CC(C)C[C@@H]1NC(=O)[C@@H](Cc2ccccc2)NC(=O)[C@H](CCN)NC(=O)[C@@H](NC(=O)CNC(=O)[C@@H](NC(=O)[C@H](N)CSSCCC2CCCCC2)[C@@H](C)O)CCNC(=O)[C@H]([C@@H](C)O)NC(=O)[C@H](CCN)NC(=O)[C@H](CCN)NC1=O
MIC (Escherichia coli [1]): 2 µg/mL (≈ 1.72 µM)
MIC (Escherichia coli [2]): 0.5 µg/mL (≈ 0.429 µM)
MIC (Escherichia coli [3]): 8 µg/mL (≈ 6.86 µM)
MIC (Klebsiella pneumoniae [4]): 1 µg/mL (≈ 0.858 µM)
MIC (Klebsiella pneumoniae [5]): 0.5 µg/mL (≈ 0.429 µM)
MIC (Klebsiella pneumoniae [6]): 1 µg/mL (≈ 0.858 µM)
MIC (Acinetobacter baumannii [7]): 0.5 µg/mL (≈ 0.429 µM)
MIC (Acinetobacter baumannii [8]): 0.5 µg/mL (≈ 0.429 µM)
MIC (Acinetobacter baumannii [9]): 1 µg/mL (≈ 0.858 µM)
MIC (Acinetobacter baumannii [10]): 0.5 µg/mL (≈ 0.429 µM)
MIC (Pseudomonas aeruginosa [11]): 2 µg/mL (≈ 1.72 µM)
MIC (Pseudomonas aeruginosa [12]): 2 µg/mL (≈ 1.72 µM)
MIC (Pseudomonas aeruginosa [13]): 4 µg/mL (≈ 3.43 µM)

CC(C)C[C@@H]1NC(=O)[C@@H](Cc2ccccc2)NC(=O)[C@H](CCN)NC(=O)[C@@H](NC(=O)CNC(=O)[C@@H](NC(=O)[C@H](N)CSSCc2cccc(Cl)c2)[C@@H](C)O)CCNC(=O)[C@H]([C@@H](C)O)NC(=O)[C@H](CCN)NC(=O)[C@H](CCN)NC1=O
MIC (Escherichia coli [1]): 2 µg/mL (≈ 1.7 µM)
MIC (Escherichia coli [2]): 0.25 µg/mL (≈ 0.212 µM)
MIC (Escherichia coli [3]): 8 µg/mL (≈ 6.78 µM)
MIC (Klebsiella pneumoniae [4]): 1 µg/mL (≈ 0.848 µM)
MIC (Klebsiella pneumoniae [5]): 0.5 µg/mL (≈ 0.424 µM)
MIC (Klebsiella pneumoniae [6]): 0.5 µg/mL (≈ 0.424 µM)
MIC (Acinetobacter baumannii [7]): 1 µg/mL (≈ 0.848 µM)
MIC (Acinetobacter baumannii [8]): 1 µg/mL (≈ 0.848 µM)
MIC (Acinetobacter baumannii [9]): 1 µg/mL (≈ 0.848 µM)
MIC (Acinetobacter baumannii [10]): 1 µg/mL (≈ 0.848 µM)
MIC (Pseudomonas aeruginosa [11]): 4 µg/mL (≈ 3.39 µM)
MIC (Pseudomonas aeruginosa [12]): 4 µg/mL (≈ 3.39 µM)
MIC (Pseudomonas aeruginosa [13]): 4 µg/mL (≈ 3.39 µM)

CC(C)CCSSC[C@@H](N)C(=O)N[C@H](C(=O)N[C@H](CCN)C(=O)N[C@H]1CCNC(=O)[C@H]([C@@H](C)O)NC(=O)[C@H](CCN)NC(=O)[C@H](CCN)NC(=O)[C@H](CC(C)C)NC(=O)[C@@H](Cc2ccccc2)NC(=O)[C@H](CCN)NC1=O)[C@@H](C)O
MIC (Escherichia coli [1]): 2 µg/mL (≈ 1.71 µM)
MIC (Escherichia coli [2]): 0.25 µg/mL (≈ 0.214 µM)
MIC (Escherichia coli [3]): 8 µg/mL (≈ 6.85 µM)
MIC (Klebsiella pneumoniae [4]): 0.5 µg/mL (≈ 0.428 µM)
MIC (Klebsiella pneumoniae [5]): 0.25 µg/mL (≈ 0.214 µM)
MIC (Klebsiella pneumoniae [6]): 0.5 µg/mL (≈ 0.428 µM)
MIC (Acinetobacter baumannii [7]): 0.25 µg/mL (≈ 0.214 µM)
MIC (Acinetobacter baumannii [8]): 0.25 µg/mL (≈ 0.214 µM)
MIC (Acinetobacter baumannii [9]): 0.5 µg/mL (≈ 0.428 µM)
MIC (Acinetobacter baumannii [10]): 0.25 µg/mL (≈ 0.214 µM)
MIC (Pseudomonas aeruginosa [11]): 1 µg/mL (≈ 0.856 µM)
MIC (Pseudomonas aeruginosa [12]): 2 µg/mL (≈ 1.71 µM)
MIC (Pseudomonas aeruginosa [13]): 2 µg/mL (≈ 1.71 µM)

CC(C)C[C@@H]1NC(=O)[C@@H](Cc2ccccc2)NC(=O)[C@H](CCN)NC(=O)[C@@H](NC(=O)[C@@H](CCN)NC(=O)[C@@H](NC(=O)[C@H](N)CSSCc2cccc(Cl)c2)[C@@H](C)O)CCNC(=O)[C@H]([C@@H](C)O)NC(=O)[C@H](CCN)NC(=O)[C@H](CCN)NC1=O
MIC (Escherichia coli [1]): 2 µg/mL (≈ 1.64 µM)
MIC (Escherichia coli [2]): 0.5 µg/mL (≈ 0.409 µM)
MIC (Escherichia coli [3]): 4 µg/mL (≈ 3.27 µM)
MIC (Klebsiella pneumoniae [4]): 1 µg/mL (≈ 0.818 µM)
MIC (Klebsiella pneumoniae [5]): 0.5 µg/mL (≈ 0.409 µM)
MIC (Klebsiella pneumoniae [6]): 0.5 µg/mL (≈ 0.409 µM)
MIC (Acinetobacter baumannii [7]): 0.5 µg/mL (≈ 0.409 µM)
MIC (Acinetobacter baumannii [8]): 1 µg/mL (≈ 0.818 µM)
MIC (Acinetobacter baumannii [9]): 1 µg/mL (≈ 0.818 µM)
MIC (Acinetobacter baumannii [10]): 0.5 µg/mL (≈ 0.409 µM)
MIC (Pseudomonas aeruginosa [11]): 2 µg/mL (≈ 1.64 µM)
MIC (Pseudomonas aeruginosa [12]): 2 µg/mL (≈ 1.64 µM)
MIC (Pseudomonas aeruginosa [13]): 2 µg/mL (≈ 1.64 µM)

CC(C)C[C@@H]1NC(=O)[C@@H](Cc2ccccc2)NC(=O)[C@H](CCN)NC(=O)[C@@H](NC(=O)[C@@H](CO)NC(=O)[C@@H](NC(=O)[C@H](N)CSSCc2cccc(Cl)c2)[C@@H](C)O)CCNC(=O)[C@H]([C@@H](C)O)NC(=O)[C@H](CCN)NC(=O)[C@H](CCN)NC1=O
MIC (Escherichia coli [1]): 2 µg/mL (≈ 1.65 µM)
MIC (Escherichia coli [2]): 0.5 µg/mL (≈ 0.413 µM)
MIC (Escherichia coli [3]): 8 µg/mL (≈ 6.61 µM)
MIC (Klebsiella pneumoniae [4]): 1 µg/mL (≈ 0.827 µM)
MIC (Klebsiella pneumoniae [5]): 0.25 µg/mL (≈ 0.207 µM)
MIC (Klebsiella pneumoniae [6]): 0.5 µg/mL (≈ 0.413 µM)
MIC (Acinetobacter baumannii [7]): 0.5 µg/mL (≈ 0.413 µM)
MIC (Acinetobacter baumannii [8]): 0.5 µg/mL (≈ 0.413 µM)
MIC (Acinetobacter baumannii [9]): 0.5 µg/mL (≈ 0.413 µM)
MIC (Acinetobacter baumannii [10]): 0.5 µg/mL (≈ 0.413 µM)
MIC (Pseudomonas aeruginosa [11]): 4 µg/mL (≈ 3.31 µM)
MIC (Pseudomonas aeruginosa [12]): 4 µg/mL (≈ 3.31 µM)
MIC (Pseudomonas aeruginosa [13]): 8 µg/mL (≈ 6.61 µM)
